Most compounds without a hit are left out; they make up all but 2.5% or so of the library.
SENP7 inh: blocks the human protease SENP7; Q9BQF6; recombinant SENP7, Z-RLRGG-aminoluciferin luminescence, 40 min; inhibition, % at 5 µM; 330,000 compounds, 1.5% hits; AID 434973;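 active = inhibition above about 50% at the single test dose, limit read from the data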
SENP1 FRET inh: SENP1 (human) catalytic domain inhibition; recombinant SENP1 catalytic domain, CyPet-SUMO1-YPet FRET cleavage; 360,000 compounds, 0.21% hits; AID 624204; Q9P0U3; inhibition, % at 10 µM;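 active = inhibition at least 30% at 10 µM, raw YFP signal under a set limit, fluorescence ratio 0.5 to 1.5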
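Material – human SENP1 catalytic domain · Input – SENP1 enzyme, 20 pM final · Compound dosing – single concentration of 10 µM compound, 0.5% DMSO final · Timing – enzyme reaction for 50 min at room temperature, dark · Measured by – FRET fluorescence in CFP and YFP emission channels · Control set – no-enzyme wells low, DMSO-plus-enzyme wells high control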
SENP8 block-1: SENP8 (human) protease inhibition; recombinant SENP8, Nedd8 substrate fluorescence; inhibition, % at 20 µM; 360,000 compounds, 0.64% hits; in the data active = inhibition mostly above about 40%, no sharp cut-off; inactive = mostly below about 27%
SENP6 inh: inhibitors of human SENP6 protease; inhibition, % at 10 µM; 330,000 compounds, 1.8% hits; AID 2599; Recombinant SENP6 catalytic domain, aminoluciferin luminescence;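 active = inhibition above about 50% at the single tested dose, limit read from the data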
Target sequence (Q9GZR1 628-1112 limits assumed): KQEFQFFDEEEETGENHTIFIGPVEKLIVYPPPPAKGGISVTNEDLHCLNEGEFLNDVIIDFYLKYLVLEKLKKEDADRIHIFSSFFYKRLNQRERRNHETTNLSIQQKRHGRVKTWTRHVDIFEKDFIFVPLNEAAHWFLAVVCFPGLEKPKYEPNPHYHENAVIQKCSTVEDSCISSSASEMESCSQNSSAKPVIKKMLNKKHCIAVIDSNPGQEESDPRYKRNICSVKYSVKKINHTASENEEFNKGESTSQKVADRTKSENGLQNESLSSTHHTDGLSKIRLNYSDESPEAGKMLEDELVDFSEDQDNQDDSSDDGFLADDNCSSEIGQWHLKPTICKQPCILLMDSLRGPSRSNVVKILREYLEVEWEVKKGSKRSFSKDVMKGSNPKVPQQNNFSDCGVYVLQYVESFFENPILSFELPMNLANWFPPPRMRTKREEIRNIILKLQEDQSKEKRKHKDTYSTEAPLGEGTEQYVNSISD
SENP8 block-2: SENP8 protease inhibition | purified SENP8, Z-RLRGG-aminoluciferin cleavage, luminescence | 330,000 compounds, 1.2% hits | AID 2540 | inhibition, % at 10 µM; in the data active = inhibition above about 50%
SENP8 conf: human SENP8 inhibition, confirmed | shares compounds with SENP7 inh | inhibition, % at 12.5 µM | 6,200 compounds, 40% hits | Recombinant SENP8, Z-RLRGG-aminoluciferin luminescence, 60 min;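 active = mean inhibition across replicates above about 50%, limit read from the data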
SENP6 confirm: human SENP6 inhibition, confirmed | recombinant SENP6, Z-RLRGG-aminoluciferin luminescence | shares compounds with SENP7 inh | 6,200 compounds, 58% hits | AID 488915 | inhibition, % at 12.5 µM
SENP7 conf: confirmation of human SENP7 protease inhibitors; shares compounds with SENP7 inh; inhibition, % at 12.5 µM; recombinant SENP7, Z-RLRGG-aminoluciferin luminescence, 40 min; 6,200 compounds, 69% hits
Casp3 SENP sel: caspase-3 inhibition (SENP selectivity assay); 6,200 compounds, 60% hits; shares compounds with SENP7 inh; inhibition, % at 12.5 µM; purified caspase-3, Z-DEVD-aminoluciferin luminescence, 60 min;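 active = mean inhibition above about 50%, limit read from the data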
Luc interf: counter-screen for SENP inhibitors: luminescence interference | AID 488919 | shares compounds with SENP7 inh | 6,200 compounds, 39% hits | inhibition, % at 12.5 µM | Pre-incubated SENP8/Z-RLRGG-aminoluciferin, luciferase luminescence interference;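 active = mean inhibition above about 50% when retested at one dose, limit read from the data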
Of the large screens only hits and unclear results are named; the others gave an inactive call (follow-up assays come after a bar, where shown).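 Rule for the calls, unless noted: active = mean inhibition above about 50% in the one-dose retest (limit read from the data); inactive = the rest.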

O=C(CSc1ccc(-c2ccc(F)cc2)nn1)N1CCCCC1	SENP7 inh 63, SENP6 inh 68 | SENP8 conf inactive | SENP6 confirm inactive | SENP7 conf 78 | Casp3 SENP sel 80 | Luc interf 58
Cc1ccc(CNC(=O)C(=O)NCC2CCCN2S(=O)(=O)c2cccs2)cc1 (centres undefined)	none
COc1cc(OC)cc(C(=O)Nc2ccc(Nc3ccccc3)cc2)c1	SENP7 inh 58, SENP6 inh 80, SENP8 block-2 60 | SENP8 conf 65 | SENP6 confirm 61 | SENP7 conf 85 | Casp3 SENP sel inactive | Luc interf inactive
CCOC(=O)C(=O)Nc1ccc(OCc2ccccc2)cc1	none
O=C(O)/C(=C\c1ccc(-c2ccccc2[N+](=O)[O-])o1)c1ccccc1	SENP6 inh 58 | SENP8 conf 60 | SENP6 confirm 66 | SENP7 conf 74 | Casp3 SENP sel 59 | Luc interf 54
CCOC(=O)c1cc(C(=O)Nc2cccc(C)c2)nn1C	SENP7 inh 59 | SENP8 conf inactive | SENP6 confirm inactive | SENP7 conf 78 | Casp3 SENP sel 72 | Luc interf 58
CC1(c2nnc(Cc3ccccc3)o2)CC(c2cccc(F)c2)=NO1 (centres undefined)	none
COc1cccc(C(=O)Nc2ccc3c(c2)OCO3)c1OC	SENP6 inh 55 | SENP8 conf inactive | SENP6 confirm inactive | SENP7 conf 73 | Casp3 SENP sel 73 | Luc interf 54
CC(=O)Oc1ccc2nc(/C=C/c3ccccc3)oc(=O)c2c1	SENP7 inh 72, SENP8 block-2 77 | SENP8 conf inactive | SENP6 confirm inactive | SENP7 conf inactive | Casp3 SENP sel 62 | Luc interf 52
O=C(Nc1ncc(Cc2ccccc2)s1)c1cccs1	SENP7 inh 58.3, SENP6 inh 53.0 | SENP8 conf 56.6 | SENP6 confirm 56.9 | SENP7 conf 83.3 | Casp3 SENP sel inactive | Luc interf 52.9
CCCCN(CC)C(=O)c1ccc(Cl)c(Cl)c1	none
CCOC(=O)C1(C)C=C(Nc2ccc(OC)cc2)C(=O)N1c1ccc(OC)cc1 (centres undefined)	none
O=C(Cn1nc(-c2ccc3c(c2)OCCO3)ccc1=O)Nc1cccc(NC(=O)c2ccccn2)c1	none (no result: SENP1 FRET inh, SENP8 block-1)
Brc1cc2c(cc1-c1nc3ccccc3s1)OCO2	none
CCOC(=O)c1[nH]c(C)c(C(=O)Nc2ccc3c(c2)OCCO3)c1C	none
CCCCCCn1c(=O)n2n(c1=O)C[C@]1(OC(=O)NCc3ccco3)CN(S(=O)(=O)c3ccc(C)cc3)C[C@]1(O)C2	none (no result: SENP7 inh, SENP6 inh, SENP8 block-2)
NNC(=O)c1ccc(COc2ccc3c(c2)CCC3)cc1	none
Cc1c(C(=O)NC2=NCCS2)oc2ccccc12	SENP7 inh 85.5, SENP6 inh 86.2, SENP8 block-2 70.3 | SENP8 conf 81.3 | SENP6 confirm 83.3 | SENP7 conf 97.8 | Casp3 SENP sel 92.9 | Luc interf 86.6
Fc1cc(F)c2nc(N3CCCCC3)sc2c1	SENP7 inh 75, SENP8 block-2 61 | SENP8 conf inactive | SENP6 confirm 75 | SENP7 conf 95 | Casp3 SENP sel 72 | Luc interf inactive
Cc1cccc(/C=C2\CCC(=C3SCCCS3)C2=O)c1	SENP7 inh 92, SENP6 inh 91, SENP8 block-2 93 | SENP8 conf inactive | SENP6 confirm inactive | SENP7 conf inactive | Casp3 SENP sel inactive | Luc interf inactive
CCc1nc(SCC(=O)NC2CCCC2)c2oc3ccccc3c2n1	none

Compound activity (PubChem)
